The values below come from ChEMBL document CHEMBL4368870, “Design, synthesis and biological evaluation of novel 2-phenyl pyrimidine derivatives as potent Bruton's tyrosine kinase (BTK) inhibitors” (Medchemcomm, 2019).

Calls of active or inactive are those of the source. No cut-off for these calls is given here.

Assay [1] deals with Ramos. In words: Antiproliferative activity against human Ramos cells after 48 hrs by MTT assay. In kind it is functional, cell-based. In outline: (§1)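 Cell proliferation read by MTT in three […] (HL60, Raji, Ramos), all said to over-express BTK. IC50 values were determined for each line.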
Another assay concerns HL-60. In words: Antiproliferative activity against human HL60 cells after 48 hrs by MTT assay. The note with it: HL-60, 48 h. In kind it is functional, cell-based. In outline: as §1
In general terms: Formazan colour is commonly taken as a measure of viable cells.

Assay [2] has as its system Raji. Put plainly: Antiproliferative activity against human Raji cells after 48 hrs by MTT assay. It is filed as functional, cell-based. Summed up:
as §1

Assay [3] has as its target Tyrosine-protein kinase BTK (Homo sapiens) (UniProt Q06187). Put plainly: Inhibition of BTK in human Ramos cells assessed as reduction in PLCgamma-2 phosphorylation at Try1217 residue at 100 to 9000 nM after 24 hrs by Western blot analysis. It is filed as cell-based.
Assay [4] deals with Ramos. Put plainly: Cell cycle arrest in human Ramos cells assessed as accumulation of cells at G0/G1 phase at 5 uM after 48 hrs by propidium iodide staining-based flow cytometric analysis (reference value: 24.65%). It is filed as functional. In outline:
(§2)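 Ramos cells incubated 48 h with 5 μM test agent, DMSO as blank control; DNA content by flow cytometry gives the share of cells in each cell-cycle phase.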
A general note: Flow cytometry measures light scatter and fluorescence of single cells or particles in a stream.

Assay [5] has as its system Ramos. Put plainly: Cell cycle arrest in human Ramos cells assessed as accumulation of cells at S phase at 5 uM after 48 hrs by propidium iodide staining-based flow cytometric analysis (reference value: 71.08%). It is filed as functional. Summed up:
as §2

The test system of assay [6] is Raji. Put plainly: Antiproliferative activity against human Raji cells at 40 uM after 72 hrs by MTT assay relative to control. It is filed as functional. Summed up:
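Raji cells were exposed to the compound over a range of concentrations and treatment times, with the MTT-based viability read-out taken up to 72 h. The 40 μM, 72 h point is expressed as viability relative to control.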

Assay [7] relates to Ramos. In words: Induction of apoptosis in human Ramos cells assessed as necrotic cells at 5 uM after 48 hrs by propidium iodide staining-based flow cytometric analysis (reference value: 1.11%). It is filed as functional.
The subject of assay [8] is Ramos. Put plainly: Cell cycle arrest in human Ramos cells assessed as apoptotic cells at 5 uM after 48 hrs by propidium iodide staining-based flow cytometric analysis (reference value: 5.03%). It is filed as functional.
Assay [9] has as its system Ramos. In words: Induction of apoptosis in human Ramos cells assessed as late apoptotic cells at 5 uM after 48 hrs by propidium iodide staining-based flow cytometric analysis (reference value: 0.98%). In kind it is functional.
In assay [10] the test system is Ramos. In words: Cell cycle arrest in human Ramos cells assessed as accumulation of cells at G2/M phase at 5 uM after 48 hrs by propidium iodide staining-based flow cytometric analysis (reference value: 4.26%). In kind it is functional. In outline:
as §2

Assay [11] has as its system Raji. In words: Antiproliferative activity against human Raji cells at 5 uM by MTT assay. In kind it is functional, cell-based. The note with it: TDE = time-dependent effect. Summed up:
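Raji cells, proliferation by MTT; viability followed over treatment time at 5 μM.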

The subject of assay [12] is Ramos. In words: Induction of apoptosis in human Ramos cells assessed as viable cells at 5 uM after 48 hrs by propidium iodide staining-based flow cytometric analysis (reference value: 96.83%). In kind it is functional. The note with it: read-out: Activity.
Assay [13] addresses Tyrosine-protein kinase BTK (Homo sapiens) (UniProt Q06187). Put plainly: Inhibition of BTK phosphorylation at Tyr223 residue in human Ramos cells at 100 to 9000 nM after 24 hrs by Western blot analysis. In kind it is cell-based. Background: Immunoblotting shows a protein as a band on a membrane.
The test system of assay [14] is Ramos. In words: Induction of apoptosis in human Ramos cells assessed as early apoptotic cells at 5 uM after 48 hrs by propidium iodide staining-based flow cytometric analysis (reference value: 1.08%). In kind it is functional.

One may read the IC50 as the midpoint of a concentration-inhibition curve. Lower therefore signals inhibition by little substance.

Sequence of Tyrosine-protein kinase BTK (Homo sapiens) (Q06187 whole entry): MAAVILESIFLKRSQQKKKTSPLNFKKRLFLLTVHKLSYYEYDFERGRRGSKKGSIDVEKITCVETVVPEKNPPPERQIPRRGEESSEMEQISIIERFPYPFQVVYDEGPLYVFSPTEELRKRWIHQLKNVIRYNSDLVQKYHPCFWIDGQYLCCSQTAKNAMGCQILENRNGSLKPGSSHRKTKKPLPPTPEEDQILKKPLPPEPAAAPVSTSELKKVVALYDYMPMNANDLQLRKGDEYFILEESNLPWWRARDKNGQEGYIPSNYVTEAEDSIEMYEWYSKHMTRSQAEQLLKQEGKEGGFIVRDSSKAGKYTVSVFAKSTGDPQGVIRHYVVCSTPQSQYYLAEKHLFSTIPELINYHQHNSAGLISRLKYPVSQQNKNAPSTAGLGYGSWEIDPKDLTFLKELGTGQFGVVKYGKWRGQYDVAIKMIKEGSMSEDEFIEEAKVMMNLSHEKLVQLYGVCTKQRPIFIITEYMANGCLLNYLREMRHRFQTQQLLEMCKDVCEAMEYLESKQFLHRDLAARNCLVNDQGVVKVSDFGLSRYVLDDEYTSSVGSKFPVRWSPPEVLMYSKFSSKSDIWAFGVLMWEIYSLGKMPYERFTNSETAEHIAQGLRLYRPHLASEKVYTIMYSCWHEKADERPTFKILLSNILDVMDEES

Consider `C=CC(=O)Nc1ccc(-c2nc(Cl)cc(Nc3ccc(C(=O)N4CCOCC4)cc3)n2)cc1`, for which the 50% inhibitory concentration (IC50) turned out to be 7.24 µM with Ramos [1], 5.94 µM in the assay with HL-60 and 14.7 µM with Raji [2].

With `C=CC(=O)Nc1ccc(-c2nc(Cl)cc(Nc3ccc(C(=O)Nc4cccc(C)c4)cc3)n2)cc1`, the inhibition result in assay [3] and in assay [13] was “Active” throughout. Besides, the IC50 amounted to 5.39 µM with Ramos [1], 3.66 µM with HL-60 and 6.98 µM in the assay with Raji [2]. Also, the Activity in the assay on Ramos [4] is 36.27%; in the assay with Ramos [5], 59.51%; with Raji [6], 90%; in the assay on Ramos [7], 0.23%; with Ramos [8], 13.91%; in the assay on Ramos [9] it was 12.7%. For the same compound, the results for the Activity in the assay on Ramos [10], in the assay on Raji [11] and with Ramos [14] were 4.21%, “Tde” and 25.8%, respectively. Further, the viability at 5 µM in the assay with Ramos [12] was determined as 61.3%.

Turning to `C=CC(=O)N1CCC[C@@H](n2nc(-c3ccc(Oc4ccccc4)cc3)c3c(N)ncnc32)C1` [IBRUTINIB], the IC50 turned out to be 2.31 µM in the assay with Ramos [1], 3.57 µM in the assay with HL-60 and 14.5 µM with Raji [2]. The Activity with Ramos [4] came out at 30.5%; in the assay with Ramos [5], 65.18%; in the assay on Ramos [7], 0.37%; with Ramos [8], 4.33%; in the assay with Ramos [9], 2.71%; in the assay with Ramos [10], 4.26%. In addition, the Activity entry in the assay on Raji [11] is “Tde”; with Ramos [14], 5.12%. Besides, the viability at 5 µM in the assay on Ramos [12] turned out to be 91.8%.

Take `C=CC(=O)Nc1ccc(-c2nc(Cl)cc(Nc3ccc(C(=O)N(CC)CC)cc3)n2)cc1`: the IC50 in the assay on Ramos [1] was 11.2 µM; in the assay on HL-60, 9.34 µM; in the assay with Raji [2] it was 12.5 µM.

As for `C=CC(=O)Nc1ccc(-c2nc(Cl)cc(Nc3ccc(C(=O)N4CCCC4)cc3)n2)cc1`, the IC50 is 10.4 µM in the assay with Ramos [1], 15.8 µM in the assay with HL-60 and 19.2 µM in the assay with Raji [2].

Turning to `C=CC(=O)Nc1ccc(-c2nc(Cl)cc(Nc3ccc(C(=O)N(C)C)cc3)n2)cc1`, the IC50 with Ramos [1] was above 50 µM; in the assay with HL-60 it was above 50 µM; in the assay on Raji [2], 42.9 µM.

Regarding `C=CC(=O)Nc1ccc(-c2nc(Cl)cc(Nc3ccc(C(=O)Nc4cc(C)ccc4C)cc3)n2)cc1`, the concentration for half-maximal inhibition (IC50) in the assay on Ramos [1] was 16.8 µM; in the assay with HL-60, 14.9 µM; in the assay on Raji [2] it was 20.9 µM.

Consider `C=CC(=O)Nc1ccc(-c2nc(Cl)cc(Nc3ccc(C(=O)Nc4cc(C(F)(F)F)cc(C(F)(F)F)c4)cc3)n2)cc1`, for which the IC50 in the assay on Ramos [1] was 6.18 µM; with HL-60 it was 4.79 µM; with Raji [2], 9.36 µM.
